An excerpt weighted towards active compounds, which were near 3.3% of everything screened.
ATG4B inh = blocks human ATG4B protease cleavage of LC3 substrate; actives 0.51% (n = 340,000); ATG4B cleavage of LC3-PLA2, NBD-HPC fluorescence, 1 h; inhibition, % at 8.33 µM; Q9Y4P1; in the data active = inhibition above about 40%
Myeloid diff MLP = compounds promoting myeloid differentiation. ER-HoxA9 myeloid progenitors, lysozyme-GFP differentiation, flow cytometry. actives 1% (n = 360,000). calls only at 10 µM;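 active = normalized GFP-positive differentiation at or above the plate's own cutoff, the solvent-only control mean plus 3 SD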;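 note: cells exposed to compound for four days before flow analysis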
CendR NRP1 mod = modulators of CendR peptide binding to human neuropilin-1; O14786; FAM-RPARPAR peptide binding to NRP-1, fluorescence polarization; inhibition, % at 25 µM; actives 0.85% (n = 360,000); AID 602438;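 active = inhibition or corrected inhibition above about 18%, plus a signal ratio from 0.5 to 1.5, limit read from the data, passing the limit was not always enough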
Target sequence (O14786 whole entry, looked up): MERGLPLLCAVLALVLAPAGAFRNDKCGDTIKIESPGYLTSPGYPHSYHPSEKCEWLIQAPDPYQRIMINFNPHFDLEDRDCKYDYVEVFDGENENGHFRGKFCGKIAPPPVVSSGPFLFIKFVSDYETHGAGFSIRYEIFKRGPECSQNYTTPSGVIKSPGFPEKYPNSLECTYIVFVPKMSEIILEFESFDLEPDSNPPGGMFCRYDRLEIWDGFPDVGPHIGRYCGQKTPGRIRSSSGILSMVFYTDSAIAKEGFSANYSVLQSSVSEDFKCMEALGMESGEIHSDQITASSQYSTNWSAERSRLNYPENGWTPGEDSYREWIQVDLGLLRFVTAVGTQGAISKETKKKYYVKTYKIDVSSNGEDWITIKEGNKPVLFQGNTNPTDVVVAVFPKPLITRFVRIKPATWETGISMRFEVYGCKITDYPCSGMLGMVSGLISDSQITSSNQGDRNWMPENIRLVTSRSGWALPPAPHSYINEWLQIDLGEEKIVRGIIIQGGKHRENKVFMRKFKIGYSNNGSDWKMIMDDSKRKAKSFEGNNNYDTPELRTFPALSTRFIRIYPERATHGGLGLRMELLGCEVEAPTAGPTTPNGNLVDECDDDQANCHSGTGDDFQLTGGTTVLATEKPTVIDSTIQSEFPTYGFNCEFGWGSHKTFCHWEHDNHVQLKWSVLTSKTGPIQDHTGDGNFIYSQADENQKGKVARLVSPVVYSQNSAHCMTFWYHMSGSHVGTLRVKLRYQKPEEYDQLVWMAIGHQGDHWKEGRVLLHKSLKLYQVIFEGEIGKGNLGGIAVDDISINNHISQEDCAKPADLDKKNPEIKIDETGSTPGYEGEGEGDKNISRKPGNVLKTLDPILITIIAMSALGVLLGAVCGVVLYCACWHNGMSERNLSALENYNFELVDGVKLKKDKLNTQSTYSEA
Arrestin-AP2 inh = human beta-arrestin and AP2 interaction inhibition; FITC-arrestin peptide / GST-AP2 beads, flow cytometry; AP2 beta2 appendage carries R879A mutation; inhibition, % at 10 µM; actives 0.31% (n = 340,000); AID 504490;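 active = inhibition above a set limit, near 3 SD of compounds lacking own fluorescence, cut at about 54% in these data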;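 note: plate controls were DMSO wells for no effect and 5 µM unlabelled arrestin peptide for full effect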
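Material – GST-tagged AP2 beta2-adaptin appendage (R879A) on 4 µm glutathione beads · Probe or stimulus – fluorescein-tagged arrestin peptide at 50 nM final · Timing – 12 min plus 1 h, RT · Detection – bead flow cytometry, FITC channel · Read-out basis – inhibition as reduced fluorescein signal on beads, percent · Medium – PBS plus Tween 20 (0.05%) and BSA (0.1%)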
Granule exo inh = blocks lytic granule exocytosis. TALL-104 LAMP-1 surface exposure, flow cytometry; cells stimulated with thapsigargin and PMA. inhibition, % at 10 µM. actives 0.66% (n = 360,000). AID 651702;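 active = inhibition above about 55%, limit read from the data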
ABCB6 inh MLPCN = human ABCB6 transporter inhibition. Q9NP58. K562-ABCB6 porphyrin accumulation, flow cytometry, 1 h; active compounds read low. fluorescence ratio to DMSO, % at 10 µM. actives 0.19% (n = 360,000). AID 602162;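 active = fluorescence ratio to DMSO below 75%, the collection mean minus 3 SD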;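 note: signal is porphyrin accumulated inside mitochondria; 100% equals median channel fluorescence of DMSO control wells; lower ratio means ABCB6 inhibition with less porphyrin fluorescence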
Myeloid diff = myeloid differentiation induction | shares compounds with Myeloid diff MLP | AID 651706 | ER-HoxA9 myeloid progenitors, GFP/Mac1 double-positive flow | calls only | actives 2% (n = 2,300);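 active = share of green or green-and-red cells above 9 and 9% in run 1 or 4 and 3% in run 2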
GFP autofluor = flagged as fluorescent in myeloid differentiation counter-screen; shares compounds with Myeloid diff MLP; ER-HoxA9 myeloid progenitors, no estrogen, GFP autofluorescence flow cytometry; vehicle wells 0%, positive control 100%; fluorescence response, % (concentration not given with the values); actives 7.4% (n = 2,300);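 active = over 5% cells positive for green fluorescent reporter, or over 2% positive for both it and APC stain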;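 note: range taken on the double positive population between DMSO and positive control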
* hit, by the source's call; i = inactive; / = no result given; + = active, no number.

SMILES	ATG4B inh	Myeloid diff MLP	CendR NRP1 mod	Arrestin-AP2 inh	Granule exo inh	ABCB6 inh MLPCN	Myeloid diff	GFP autofluor
CC(=O)N1CCN(C(=O)CCc2nc3ccccc3c(=O)[nH]2)CC1	4	+	14	-9	0	99	i	0
Oc1cccc(/C=N/Nc2cc(N3CCOCC3)nc(N3CCOCC3)n2)c1	-20	i	-11	-19	0	95	/	/
COc1ccc(-c2nc(S(=O)(=O)c3ccccc3)c(NCCCN3CCOCC3)o2)cc1	1	i	2	-1	48	105	/	/
CCOC(=O)N1CCN(C(=O)c2ccc(Cn3c(=S)[nH]c4cc(OCC)c(OCC)cc4c3=O)cc2)CC1	-4	+	-16	-19	4	98	i	0
C[C@H]1COC(=O)[C@H](Cc2ccc(F)cc2)C/C=C\C[C@@H](CC(=O)N(CCO)Cc2ccccc2)C(=O)N1	2	i	0	/	-4	98	/	/
COc1ccc2c(COC(=O)[C@H](C)NS(=O)(=O)c3ccccc3F)cc(=O)oc2c1	-8	i	0	8	1	91	/	/
COc1ccccc1OCc1nnc(SCCN2CCOCC2)o1	-7	i	-1	11	0	95	i	0
O=C(/C=C/[C@H]1O[C@@H](n2ccc(=O)[nH]c2=O)[C@H](O)[C@@H]1O)NCc1cccc2ccccc12	/	+	0	/	1	100	i	0
CCC(CC)N1CCN(S(=O)(=O)c2ccc(OC)cc2)CC1	2	i	-2	18	10	98	/	/
CC(C)(SC(=S)N1CCCCCC1)C(=O)O	-4	i	-2	4	10	107	/	/
COc1ccc(CNC(=O)CN(C(=O)c2csnn2)c2ccccc2F)cc1	-5	i	-4	19	13	98	/	/
CCOC(=O)c1c(-c2ccc(OC)cc2)csc1NC(=O)CSc1ncnc2sccc12	-11	i	-18	-4	-10	95	i	1
CC(C)c1[nH]nc2c1C(c1cccc(OC(=O)N3CCOCC3)c1)C(C#N)=C(N)O2 (centres undefined)	-10	i	-2	2	-1	96	/	/
COCCn1cnnc1SCC(=O)Nc1ccc(Br)cc1F	5	i	4	10	0	92	/	/
CC1(C(=O)NS(=O)(=O)c2cccc(C#N)c2)CCN1C(=O)C1(c2ccc(Cl)cc2)CC1 (centres undefined)	/	i	-4	/	-3	93	/	/
CC(=O)Oc1ccc(Cn2cnc3cc4ccccc4cc32)cc1	-11	i	2	10	23	92	i	0
COc1ccc(N(C)S(=O)(=O)c2cccc(C(=O)NC3CCCC(C)C3C)c2)cc1 (centres undefined)	-1	i	-6	-3	39	92	/	/
CN1CCc2c(sc(/N=C/c3c[nH]c4ccccc34)c2C#N)C1	-15	+	134	6	-5	143	i	16*
O=C(c1ccc2c(=O)n3c(nc2c1)CCCCC3)N1CCN(c2ccc(Cl)cc2)CC1	-14	i	7	1	2	93	i	0
CCC(CO)Oc1cc(NCc2ccc(Cl)cc2)c2ncn(C(C)C)c2c1 (centres undefined)	-3	i	-14	28	21	103	i	1
O=C(CCn1cnc2ncccc2c1=O)N1CCN(c2cccc(Cl)c2)CC1	-6	i	-5	-3	5	97	/	/
CC(C)CCNC(=O)NC(=O)CSc1ncccn1	-4	i	10	-7	-5	94	/	/
COc1ccccc1CC1(C)NC(=O)N(CC(=O)N2CCc3ccccc3C2)C1=O (centres undefined)	0	i	4	1	-5	99	i	0
COc1ccc(C(CCNCc2ccc(N(C)C)cc2)c2ccccc2)cc1 (centres undefined)	5	i	2	-19	32	89	/	/
CCOC(=O)SC1=N/C(=C\c2ccc(N(C)C)cc2)C(=O)S1	-8	i	-2	8	-1	108	i	1
SMILES	ATG4B inh	Myeloid diff MLP	CendR NRP1 mod	Arrestin-AP2 inh	Granule exo inh	ABCB6 inh MLPCN	Myeloid diff	GFP autofluor
COc1ccccc1NC(=O)N1CCC(NC(=O)C(Cc2ccccc2F)NC(C)=O)CC1 (centres undefined)	-8	i	0	14	-10	94	/	/
O=c1cc(-c2ccccc2Cl)oc2c(NS(=O)(=O)c3cccc4nsnc34)ccc(O)c12	28	i	1	2	14	92	/	/
CC1=N/C(=C/c2cccnc2)C(=O)O1	-9	i	4	12	-1	85	/	/
CC(C)N1C(=O)S/C(=C/c2ccc(Sc3nc4ccccc4[nH]3)o2)C1=O	4	i	-57	4	5	98	i	0
CCOC(=O)C1CCN(C(=O)COc2ccc(Cl)cc2Cl)CC1	-10	i	13	-30	0	97	i	0
C1CCCCCC(NCCN2CCNCC2)CCCCC1	11	+	-4	22	16	95	i	0
Cc1cccc(Cn2ncc(Cl)c(Cl)c2=O)c1	0	i	8	12	-3	99	i	0
Cc1cc(/C=N/n2cnnc2)c(C)n1-c1ccc(Cl)cc1	12	i	12	15	1	95	/	/
Cc1nn(C(=O)c2ccc([N+](=O)[O-])cc2)c(C)c1Br	4	+	5	-12	3	98	i	0
CCN(CC(=O)NC1CCS(=O)(=O)C1)S(=O)(=O)c1cc([N+](=O)[O-])ccc1C (centres undefined)	-2	i	2	-5	2	102	/	/
CCOC(=O)c1[nH]c2ccccc2c1NC(=O)c1ccc(Br)o1	-1	+	-1	-3	-3	96	i	0
Cc1ccc(NC(=O)Nc2ccc3c(c2)OCO3)nc1	-2	i	2	-15	-4	94	/	/
N#Cc1c(N2CCN(C(=O)c3ccco3)CC2)nc(-c2ccccc2)c2c1CCCC2	33	i	-12	2	-3	100	i	0
O=C(NCc1ccc(F)cc1)c1cc(C2CCCCN2S(=O)(=O)c2cccc3cccnc23)on1 (centres undefined)	/	i	-19	/	-6	96	/	/
CCOC(=O)c1c(C)oc2c1c1c(c3ccccc32)OCN(Cc2cccnc2)C1	-4	i	-10	-10	1	103	/	/
CCN(CC)S(=O)(=O)c1cc(NC(=O)CCNC(=O)c2ccco2)ccc1C	-12	i	9	19	-2	99	/	/

Screening results from PubChem BioAssay.
